Reference: ChEMBL document CHEMBL1629599, “A small-molecule screen identifies the antipsychotic drug pimozide as an inhibitor of Listeria monocytogenes infection” (2009)
The source made the active and inactive calls. No cut-off for these calls is given here.

Key:
Listeria monocytogenes [1] = assay: Antimicrobial activity against Listeria monocytogenes DH-L1252 infected in murine bone marrow macrophages assessed as decrease in GFP reporter gene expression at 18.1 uM after 15 hrs; type: functional, organism-based
Method in brief: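 Primary BALB/c bone marrow macrophages (differentiated 6 days with L929 supernatant) are treated with 18.1 µM compound or DMSO, then infected with GFP-expressing 10403S (DH-L1252) at MOI 1:2. Extracellular bacteria are killed with 5 µg/ml gentamicin after 1 h. At 15 h post-infection, cells are fixed with paraformaldehyde and Hoechst-stained, and GFP is imaged by automated microscopy. Three independent infections in duplicate.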

Listeria monocytogenes [2] = assay: Antimicrobial activity against Listeria monocytogenes DH-L1252 infected in murine bone marrow macrophages assessed as decrease in growth rate at 18.1 uM after 6 hrs; type: functional, organism-based
Listeria monocytogenes [3] = assay: Antimicrobial activity against Listeria monocytogenes DH-L1252 infected in murine bone marrow macrophages assessed as log reduction in intracellular bacterial count upto 10 hrs; type: functional
Method in brief: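 BALB/c bone-marrow macrophages were seeded at 4 × 10^5/well 24 h ahead and pretreated 2 h with 18.1 µM drug or DMSO. They were infected at MOI 1:2 in antibiotic-free medium with washed Listeria grown 14–16 h in BHI at 30°C without shaking, with drug present throughout. At 1 h, 5 µg/ml gentamicin was added. At each time point cells were lysed in 0.1% Triton X-100 and CFU counted on LB agar, in triplicate.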

Listeria monocytogenes [4] = assay: Antimicrobial activity against Listeria monocytogenes DH-L1252 infected in murine bone marrow macrophages assessed as intracellular bacterial replication upto 10 hrs; type: functional, organism-based
Method in brief: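 BALB/c bone marrow macrophages (4 × 10^5/well) are pretreated 2 h with 18.1 µM compound or DMSO, then infected with washed wild-type 10403S at MOI 1:2 in the presence of compound. At 1 h, medium with 5 µg/ml gentamicin plus compound is added. At set times, cells are lysed in 0.1% Triton X-100 and lysates plated on LB agar for CFU. Triplicates.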

Listeria monocytogenes [5] = assay: Inhibition of internalization of Listeria monocytogenes 10403S into murine bone marrow macrophages pretreated at 2.5 to 20 uM for 2 hrs; type: functional
Method in brief: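 Bone marrow macrophages are pretreated 2 h with twofold compound dilutions, then infected with wild-type 10403S at MOI 10:1. Extracellular bacteria are killed with 50 µg/ml gentamicin at 30 min. At 90 min, cells are lysed and intracellular CFU enumerated. Three experiments in triplicate, fitted by linear regression.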

Listeria monocytogenes [6] = assay: Inhibition of internalization of Listeria monocytogenes 10403S into murine J774 cells pretreated at 18.1 uM for 2 hrs; type: functional
Method in brief: (§1)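 J774 or RAW 264.7 cells (4 × 10^5/well) are pretreated 2 h with 18.1 µM compound or DMSO, then infected with washed wild-type 10403S at MOI 10:1 with compound. At 30 min, medium with 50 µg/ml gentamicin plus compound is added. At 90 min, cells are lysed in 0.1% Triton X-100 and intracellular CFU plated on LB agar. Triplicates.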

Listeria monocytogenes [7] = assay: Inhibition of internalization of Listeria monocytogenes 10403S into murine Raw 264.7 cells pretreated at 18.1 uM for 2 hrs; type: functional; conditions: RAW264.7; method in brief: as §1
Bacillus subtilis = assay: Inhibition of internalization of Bacillus subtilis into murine murine bone marrow macrophages pretreated at 18.1 uM for 2 hrs; type: functional
Method in brief: (§2)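 Gentamicin protection assay: bone marrow macrophages (4 × 10^5/well) pretreated 2 h with 18.1 µM compound or DMSO, then infected with B. subtilis 3610 (MOI 1.5:1), Salmonella Typhimurium IR715 (MOI 20:1) or E. coli K12 MM294 (MOI 20:1), all grown in LB at 37°C. After 30 min, 50 µg/ml gentamicin plus compound added; lysed at 90 min; CFU on LB agar; triplicates.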

Salmonella typhimurium = assay: Inhibition of internalization of Salmonella enterica serovar Typhimurium into murine murine bone marrow macrophages pretreated at 18.1 uM for 2 hrs; type: functional, Salmonella enterica subsp. enterica serovar Typhimurium; method in brief: as §2
Escherichia coli = assay: Inhibition of internalization of Escherichia coli K-12 into murine murine bone marrow macrophages pretreated at 18.1 uM for 2 hrs; type: functional; method in brief: as §2
Listeria monocytogenes [8] = assay: Inhibition of internalization of Listeria monocytogenes DH-L1252 into murine bone marrow macrophages assessed as reduction in vacuolar escape of bacteria using phalloidin staining; type: functional
Method in brief: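 Bone marrow macrophages on coverslips are treated 2 h with 18.1 µM compound or DMSO, then infected 30 min at MOI 10:1 with GFP 10403S grown to OD600 ~0.5 at 37°C. Gentamicin (50 µg/ml) plus compound is added. At 90 min, cells are fixed and stained with Texas Red-phalloidin and Hoechst. At least 100 bacteria per coverslip are scored as percent F-actin-associated.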

Listeria monocytogenes [9] = assay: Antimicrobial activity against Listeria monocytogenes 10403S infected in L2 cells assessed as intracellular bacterial replication; type: functional, cell-based
Method in brief: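 L2 fibroblasts (2 × 10^5/well, seeded 24 h before) are pretreated 2 h with 18.1 µM compound or DMSO. They are then infected with washed wild-type 10403S grown 14–16 h at 30°C in BHI, in antibiotic-free medium with compound. At 1 h, medium with 50 µg/ml gentamicin plus compound is added. At set times, cells are lysed in 0.1% Triton X-100 and lysates plated on LB agar for CFU. Triplicates.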

Listeria monocytogenes [10] = assay: Antimicrobial activity against Listeria monocytogenes 10403S infected in L2 cells assessed as decrease in number of plaque formation at 18.1 uM after 1 hr; type: functional, cell-based
Listeria monocytogenes [11] = assay: Antimicrobial activity against Listeria monocytogenes 10403S infected in L2 cells assessed as decrease in plaque size at 18.1 uM after 1 hr; type: functional; conditions: L2, 1 h
Method in brief: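 Wild-type L. monocytogenes grown 14–16 h, PBS-washed, infects L2 fibroblast monolayers (2 × 10^6 cells/well, seeded 24 h before) at MOI 1:5 after 2 h compound or DMSO pretreatment. At 1 h, wash and add agarose overlay with 30 µg/ml gentamicin plus 18.1 µM compound. Neutral red overlay added at 72 h. Plates scanned at 96 h; diameters of 10 plaques per well expressed as percent of DMSO; three independent experiments.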

Listeria monocytogenes [12] = assay: Inhibition of Listeria monocytogenes 10403S entry into murine bone marrow macrophages at 18.1 uM after 30 mins in calcium-free medium; type: functional; conditions: 0.5 h
Method in brief: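 Bone marrow macrophages are preincubated 30 min in calcium-free buffer (NaCl, KCl, MgCl2, 0.1 mM EGTA, glucose, HEPES, pH 7.35) with 18.1 µM compound or DMSO. They are then infected with wild-type 10403S for 15 min. Calcium-free medium with 50 µg/ml gentamicin plus compound is added. At 45 min, cells are lysed and intracellular CFU plated on LB agar. Triplicates.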

Compound: O=c1[nH]c2ccccc2n1C1CCN(CCCC(c2ccc(F)cc2)c2ccc(F)cc2)CC1 [PIMOZIDE]
- Activity (Listeria monocytogenes [1]): Active
- Activity (Listeria monocytogenes [2]): inactive
- FC (Listeria monocytogenes [3]): 1
- Activity (Listeria monocytogenes [4]): inactive
- inhibition (Listeria monocytogenes [5]): Dose-dependent effect
- inhibition at 18.1 µM (Listeria monocytogenes [6]): 75%
- inhibition at 18.1 µM (Listeria monocytogenes [7]): 95%
- inhibition at 18.1 µM (Bacillus subtilis): 73%
- inhibition at 18.1 µM (Salmonella typhimurium): 64%
- inhibition at 18.1 µM (Escherichia coli): 60%
- inhibition (INH) (Listeria monocytogenes [8]): 26.3%
- Activity (Listeria monocytogenes [9]): inactive
- inhibition (Listeria monocytogenes [10]): Active
- inhibition at 18.1 µM (Listeria monocytogenes [11]): 47.1%
- inhibition at 18.1 µM (Listeria monocytogenes [12]): 95%
